Screening data deposited in PubChem by several laboratories.
TDP2 inh: blocks human TDP2 phosphodiesterase activity. 0.34% of 370,000 active. recombinant TDP2, T5PNP hydrolysis, p-nitrophenol absorbance 415 nm. inhibition, % at 12.8 µM;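 active = inhibition above the mean of all tested compounds plus 3 SD, set per campaign, cut at about 25% in these data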;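 also: 0% = DMSO with enzyme and 100% = buffer with substrate but no TDP2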
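Material: recombinant human TDP2; quantity: TDP2 enzyme at 120 nM final; medium: Tris-HCl pH 7.5 with MgCl2; compound: single concentration, 12.8 µM nominal, with 1% DMSO; incubation: 2 h enzyme incubation at 37 °C; signal: epi absorbance; measure: percent inhibition; benchmarks: high control without enzyme, low control DMSO plus TDP2; repeats: singlicate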
ARFGAP1 inh: rat ARFGAP1 inhibition. 0.26% of 360,000 active. inhibition, % at 16.5 µM. AID 651572. Arfgap1-stimulated ARF1 GTP hydrolysis, GDP FP detection;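 active = inhibition above a per-plate limit, mean inhibition of low control wells plus 3 SD, cut at about 25% in these data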;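 also: 0% = DMSO wells with enzyme and 100% = wells lacking Arfgap1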
Target sequence (Q62848 1-136 limits assumed): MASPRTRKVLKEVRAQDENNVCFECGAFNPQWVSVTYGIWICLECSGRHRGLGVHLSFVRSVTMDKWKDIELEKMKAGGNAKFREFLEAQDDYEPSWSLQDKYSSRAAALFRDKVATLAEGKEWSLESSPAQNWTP
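system = rat Arfgap1 catalytic domain, aa 1-136 | technique = FP, GDP Alexa 633 tracer displaced from anti-GDP antibody, 620/688 nm | compound = one concentration, 16.5 µM, DMSO 1.26% | medium = HEPES-based buffer, pH 7.5 | timing = compound-enzyme preincubation 20 min, reaction 120 min, detection 60 min, 25 °C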
Casp6 inh: inhibitors of human caspase-6. P55212. purified caspase-6, Z-VEID-R110 cleavage fluorescence. inhibition, % at 12.5 µM. 0.53% of 350,000 active;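 active = mean inhibition across replicates at least about 35%, with every replicate also reaching that limit, limit read from the data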;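 also: 0% = median of neutral control wells and 100% = no fluorescence left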
Target sequence (P55212 24-179 limits assumed): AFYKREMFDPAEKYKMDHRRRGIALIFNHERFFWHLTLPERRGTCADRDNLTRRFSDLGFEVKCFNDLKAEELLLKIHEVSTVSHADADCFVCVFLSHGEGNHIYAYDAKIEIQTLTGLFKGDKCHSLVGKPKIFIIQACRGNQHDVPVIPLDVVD
Target sequence (P55212 194-293 limits assumed): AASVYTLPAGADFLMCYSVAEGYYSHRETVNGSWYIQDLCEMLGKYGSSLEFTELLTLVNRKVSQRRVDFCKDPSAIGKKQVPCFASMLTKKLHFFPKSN
LEDGF integ inh: blocks HIV-1 LEDGF/p75-dependent DNA integration | 0.64% of 370,000 active | inhibition, % at 3.7 µM | AID 743269 | TR-FRET IN-LEDGF/p75 DNA integration, Eu/Cy5;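 active = inhibition above the screen-wide mean plus 3 SD, cut at about 13% in these data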;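 also: signal is the Cy5 over europium emission ratio at 671 and 618 nm; 0% = plate median of compound wells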
ASAP1 inh: ASAP1 ArfGAP inhibition. Q9ULH1. ASAP1-stimulated ARF1 GTP hydrolysis, GDP FP detection. inhibition, % at 16.5 µM. 0.19% of 360,000 active; in the data active = inhibition above about 25%;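 also: 0% = vehicle with enzyme and substrate and 100% = no enzyme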
ASAP1 GAP conf: ASAP1 inhibition confirmed. ASAP1-stimulated Arf1 GTPase, GDP fluorescence polarization. inhibition, % at 16.5 µM. 37% of 620 active. shares compounds with ASAP1 inh;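 active = mean inhibition over triplicates exceeds the hit threshold derived for the earlier primary screening run, cut at about 25% in these data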
Active calls of the source: *; . = no result given. Sampled rows, rich in hits. Any-hit rate of the full collection: about 1.3%.

SMILES	TDP2 inh	ARFGAP1 inh	Casp6 inh	LEDGF integ inh	ASAP1 inh	others
O=P(Oc1ccccc1)(Oc1ccccc1)N1CCOCC1	-4	2	-6	-1	-9
O=Cc1cn(Cc2ccc(F)cc2)c2ccccc12	-18	15	2	-1	25*	ASAP1 GAP conf=2
O=C1C=C(N2CC2)c2ccccc2C1=O	52*	-6	97*	39*	31*	ASAP1 GAP conf=-6
O=C(Cc1cccnc1)N1CCCCN2[C@H](CO)[C@H](c3ccc(/C=C/c4ccccc4)cc3)[C@@H]2C1	.	.	1	.	.
O=C(O)c1cccc2c1NC(c1cccc([N+](=O)[O-])c1)C1CC(Sc3ccccc3[N+](=O)[O-])C(Cl)C21 (centres undefined)	-4	-8	54*	6	0
NS(=O)(=O)c1ccc(-c2ccc(C=C3C(=O)NC(=O)NC3=O)o2)cc1	0	6	18	5	-5
CN1C(=O)C(=Cc2ccc(N3CCCCCC3)o2)C(=O)N(C)C1=S	-6	10	.	6	-7
COc1ccc(C2=NCc3nnc(C)n3-c3ccc(Cl)cc32)cc1Cl	0	-6	.	-2	-6
CC/C(=N\NC(=O)c1ccccc1)c1c(O)n(Cc2ccccc2)c(=O)[nH]c1=O	8	-19	0	-1	-7
c1ccc2nc(N3CCNCC3)ccc2c1	5	-2	-3	0	-11
O=C(Cc1cccs1)N1Cc2ccccc2-n2nncc2C1	7	18	41*	3	23
CCCC(C)C1(CC)C(=O)NC(=Nc2ccc(OC)cc2)NC1=O (centres undefined)	10	-1	3	-1	5
Cc1cccc(N2C(=O)/C(=C/c3ccc(N4CCN(C)CC4)o3)C(=O)NC2=S)c1C	-4	0	17	14*	5
O=[N+]([O-])c1cccc(C2N3CCCN23)c1 (centres undefined)	13	14	-14	-5	-11
CC=Cc1ccc2n(c1=O)C[C@@H]1[C@@H](CO)[C@H](C(=O)OC)[C@H]2N1CC1CC1 (mixture of isomers)	.	.	1	.	.
COc1ccc(CN2C(=O)NC(=O)/C(=C/c3ccoc3)C2=O)cc1	11	-2	67*	10	-7
O=C1NC(=O)N(Cc2ccco2)C(=O)/C1=C/c1cccn1CCOc1ccccc1Cl	10	-24	58*	57*	-6
CCN(CC)C(=O)c1ccc2c(c1)C1C=CCC1C(C(=O)O)N2 (centres undefined)	8	-3	40*	39*	-5
N#CC1=C(N)Oc2c(c(=O)oc3ccccc23)C1c1ccc([N+](=O)[O-])o1 (centres undefined)	1	9	40*	5	7
O=P1(NCCCn2cc[n+](Cc3nc4ccccc4[nH]3)c2)C=C(c2ccccc2)OC(c2ccccc2)=C1	-12	3	-94	2	-3
O=C(O)c1ccccc1-c1ccc(C=C2C(=O)N(c3ccccc3)C(=S)N(c3ccccc3)C2=O)o1	-3	11	37*	2	10
CCN(CC)C(=O)c1ccc(N(Cc2ccccc2)S(C)(=O)=O)cc1	0	4	0	-1	3
O=C(O)Cn1cc(/C=C2\C(=O)NC(=O)N(Cc3ccco3)C2=O)c2ccccc21	11	-8	74*	86*	4
CN1C(=O)NC(=O)/C(=C/c2ccc([N+](=O)[O-])o2)C1=O	9	-8	56*	37*	-3
C[N+](C)(C)Cc1ccccc1	2	3	76*	-2	1
SMILES	TDP2 inh	ARFGAP1 inh	Casp6 inh	LEDGF integ inh	ASAP1 inh	others
COc1ccc(CN2C(=O)NC(=O)/C(=C/c3cc(OC)c(OC)c(OC)c3)C2=O)cc1	-2	-4	2	1	3
O=C1NC(=O)N(Cc2ccccc2)C(=O)/C1=C\c1ccco1	12	-10	63*	6	9
CCc1c(C(=O)NN2C(=O)C3C4CCC(O4)C3C2=O)csc1C (centres undefined)	-10	-4	1	3	26*	ASAP1 GAP conf=-1
COc1ccc(N2C(=O)/C(=C/c3ccc(OC)c(OC)c3)C(=O)NC2=S)cc1	1	-5	17	1	-12
O=C(c1cc2cc(Br)ccc2[nH]1)N1CCC2(CC1)OCCO2	-6	-12	1	-5	-16
CC=Cc1ccc2n(c1=O)C[C@H]1[C@H](CO)[C@@H](C(=O)N(C)C)[C@@H]2N1C (mixture of isomers)	.	.	57*	.	.
O=C1NC(=O)N(CCC2=CCCCC2)C(=O)/C1=C/c1cccs1	0	0	37*	2	-14
Cn1cccc1/C=C1/C(=O)NC(=S)N(Cc2ccc(F)cc2)C1=O	7	9	35*	8	7
CN1CCN(Cc2nc3ccccc3n2C)CC1	10	-11	.	-1	6
COc1ccc(N2C(=O)/C(=C/c3ccc(C)o3)C(=O)NC2=S)c(OC)c1	1	-2	38*	11	2
Cc1cc2c(C(C)C)c(O)c(O)c(C=O)c2c(O)c1-c1c(C)cc2c(C(C)C)c(O)c(O)c(C=O)c2c1O	7	-15	18	66*	-9
CCCCCCn1c(=O)c(C(=O)Nc2ncccc2O)c(O)c2ccccc21	-2	-15	-4	3	2
C=CCNC(=S)N1Cc2cc(Br)ccc2-n2nncc2C1	0	17	4	1	-3
c1ccc(-c2ccncc2)cc1	-13	13	-4	8	2
Cn1c(NN=O)nc2ccccc21	14	10	36*	3	4
CCOC(=O)c1cnc(N2CC2)nc1N	-11	-23	-3	-4	4
Cc1cc(/C=C2\C(=O)NC(=O)N(c3ccccc3)C2=O)c(C)n1-c1ccc(C(=O)O)c(Cl)c1	18	1	38*	0	-4
Cc1ccc(Cn2cc(C=O)c3ccccc32)cc1	7	-4	2	2	0
O=c1ccc2cc3ccoc3c(O)c2o1	8	-6	11	-2	-7
Clc1cccc(N2Cc3cc(-c4ccccc4)ccc3-n3nncc3C2)c1	-4	-11	7	67*	-3
CN1C(=O)N(C)C(=O)C2(Sc3ccccc3C2=O)C1=O	27*	-25	.	29*	-14
COc1cc(OC)c(OC)cc1CNCCc1ccc(F)cc1	5	-1	-3	0	-6
COc1cccc(C2(O)CCSCC2CN(C)C)c1 (centres undefined)	7	-13	-3	1	-4
O=C(c1cc(F)ccc1F)C1CCCN(Cc2ccc3nonc3c2)C1 (centres undefined)	7	-4	0	2	1
O=C1NC(=O)C(=Cc2ccc(SC3CCCCC3)o2)C(=O)N1	7	2	67*	6	-2
